Results gathered from unrelated publications.
Each line is one published result; the experiments were not run side by side.

| SMILES | system | setting | quantity | value |
| --- | --- | --- | --- | --- |
| CN1CC[C@@H](c2c(O)cc(O)c3c(=O)cc(-c4ccc(C(F)(F)F)cc4Cl)oc23)[C@@H]1CO | human, plasma | oral, 100 mg, patients | Tmax | 3.9 h |
| NS(=O)(=O)OC[C@@H]1C[C@@H](n2ccc3c(N[C@H]4CCc5ccccc54)ncnc32)C[C@@H]1O | human, plasma | intravenous, 25 mg/m², patients | Tmax | 1.04 h |
| COc1ccc([C@@H](O)c2cc(-c3ncnc4cc(N5CCOCC5)ccc34)c(F)cc2Cl)nn1 | human, plasma | oral, 200 mg, single dose, patients | Tmax | 2.02 h |
| COc1ccc([C@@H]2Sc3ccccc3N(CCN(C)C)C(=O)[C@@H]2OC(C)=O)cc1 | Sprague-Dawley rat, hepatocytes | 2 µM, 4 h, pH 7.4 | fraction unbound | 0.89 |
| O=C1CC[C@H](N2Cc3cc(N4CCN(CC5CCN(c6ccc([C@@H]7c8ccc(O)cc8CC[C@@H]7c7ccccc7)cc6)CC5)CC4)ccc3C2=O)C(=O)N1 | female Sprague-Dawley rat, plasma | oral, 20 mg/kg, fed | MRT(0-inf) | 12 h |
| Cn1cc(Nc2nc(N)nc(-c3cccc(-n4ccc5cc(C6CC6)cc(F)c5c4=O)c3CO)n2)cn1 | human, plasma | oral, 300 mg, single dose, fasted, suspension | Tmax | 2.52 h |
| CC(C)NCC(O)COc1cccc2ccccc12 (stereo not shown) | Sprague-Dawley rat, hepatocytes | 2 µM, 4 h, pH 7.4 | fraction unbound | 0.88 |
| O=C1c2ccncc2C(=O)c2c1[nH]c1ccccc21 | rat, plasma | intravenous, 1 mg/kg, single dose | MRT | 2.4 h |
| C[C@H]1[C@@H](O)O[C@@H]2O[C@@]3(C)CC[C@H]4[C@H](C)CC[C@@H]1[C@@]24OO3 | Sprague-Dawley rat, plasma | oral, 10 mg/kg | MRT(0-t) | 2.93 h |
| N#C[C@@]12C[C@@H]1[C@@H](n1cnc3c(N[C@@H](C4CCC4)C4CC4)nc(I)nc31)[C@H](O)[C@@H]2O | male Wistar rat, plasma | oral, 1 mg/kg | MRT(0-t) | 1.59 h |
